The record followed here is ChEMBL document CHEMBL4680111, “Target Validation and Identification of Novel Boronate Inhibitors of the Plasmodium falciparum Proteasome” (J Med Chem, 2018).

pIC50: −log10 of the molar value. Activity calls are given as the source filed them. The rule behind the calls is not given here. Bounds are passed on as bounds.

In data set [1] the target is T1, Proteasome subunit beta type-9 (Homo sapiens, UniProt P28065).
T1 sequence (P28065 whole entry): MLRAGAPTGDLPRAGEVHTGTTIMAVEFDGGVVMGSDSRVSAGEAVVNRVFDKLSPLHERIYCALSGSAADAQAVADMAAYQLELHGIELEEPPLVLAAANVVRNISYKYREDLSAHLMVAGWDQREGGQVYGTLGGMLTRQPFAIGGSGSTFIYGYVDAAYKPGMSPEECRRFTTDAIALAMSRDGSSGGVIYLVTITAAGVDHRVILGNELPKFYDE
Kind of data set: Inhibition of human 20S immunoproteasome beta 1 subunit caspase-like activity using fluorogenic peptide Ac-nLPnLD-AMC as substrate in presence of PA28alpha incubated for 1 to 2 hrs by fluorescence microplate reader assay.

Data set [2] can be described thus: Inhibition of Plasmodium falciparum 20S proteasome beta 5 subunit chymotrypsin-like activity using fluorogenic peptide Ac-WLA-AMC as substrate in presence of PA28alpha incubated for 1 to 2 hrs by fluorescence microplate reader assay.
For data set [3], the target named is T2, Proteasome subunit beta type-8 (Homo sapiens, UniProt P28062).
T2 sequence (P28062 whole entry): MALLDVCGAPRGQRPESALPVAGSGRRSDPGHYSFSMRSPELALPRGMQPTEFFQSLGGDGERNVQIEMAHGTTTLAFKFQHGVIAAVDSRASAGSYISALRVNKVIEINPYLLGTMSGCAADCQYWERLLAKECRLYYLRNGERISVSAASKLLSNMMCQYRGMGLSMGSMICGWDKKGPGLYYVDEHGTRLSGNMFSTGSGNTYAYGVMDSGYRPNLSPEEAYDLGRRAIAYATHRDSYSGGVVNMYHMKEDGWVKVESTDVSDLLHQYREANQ
Description: Inhibition of human 20S immunoproteasome beta 5 subunit chymotrypsin-like activity using fluorogenic peptide Ac-WLA-AMC as substrate in presence of PA28alpha incubated for 1 to 2 hrs by fluorescence microplate reader assay.

In data set [4] the target is T3, Proteasome Macropain subunit MB1 (Homo sapiens, UniProt P28074).
T3 sequence (P28074 whole entry): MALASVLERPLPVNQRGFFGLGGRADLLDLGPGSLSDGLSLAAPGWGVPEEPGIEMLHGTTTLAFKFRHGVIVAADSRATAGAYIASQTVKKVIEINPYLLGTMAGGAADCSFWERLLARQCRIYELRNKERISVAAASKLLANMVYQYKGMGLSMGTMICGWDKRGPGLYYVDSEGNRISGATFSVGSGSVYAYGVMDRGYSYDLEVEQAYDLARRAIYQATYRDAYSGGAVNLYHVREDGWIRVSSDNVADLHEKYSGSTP
Kind of data set: Inhibition of human 20S constitutive proteasome beta 5 subunit chymotrypsin-like activity using fluorogenic peptide Ac-WLA-AMC as substrate in presence of PA28alpha incubated for 1 to 2 hrs by fluorescence microplate reader assay.

For data set [5], the target named is T4, Proteasome subunit beta type-10 (Homo sapiens, UniProt P40306).
T4 sequence (P40306 whole entry): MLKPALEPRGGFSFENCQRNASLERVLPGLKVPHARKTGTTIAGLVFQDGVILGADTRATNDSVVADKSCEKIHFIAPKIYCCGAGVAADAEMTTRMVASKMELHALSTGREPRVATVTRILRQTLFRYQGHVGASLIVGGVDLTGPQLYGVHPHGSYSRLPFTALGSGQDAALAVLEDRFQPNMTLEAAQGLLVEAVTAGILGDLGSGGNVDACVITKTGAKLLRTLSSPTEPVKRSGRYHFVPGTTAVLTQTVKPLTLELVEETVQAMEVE
Kind of data set: Inhibition of human 20S immunoproteasome beta 2 subunit trypsin-like activity using fluorogenic peptide Ac-WLR-AMC as substrate in presence of PA28alpha incubated for 1 to 2 hrs by fluorescence microplate reader assay.

A short description of data set [6]: Inhibition of Plasmodium falciparum 20S proteasome beta 1 subunit caspase-like activity using fluorogenic peptide Ac-nLPnLD-AMC as substrate in presence of PA28alpha incubated for 1 to 2 hrs by fluorescence microplate reader assay.
For data set [7], the target named is T5, Proteasome subunit beta type-8 (Homo sapiens) (UniProt P28062).
T5 sequence (whole entry): T2 sequence (P28062 whole entry)
Kind of data set: Inhibition of human 20S immunoproteasome beta 5 subunit assessed as inhibition of BMV037 probe labeling at 1 to 10 uM incubated for 1 hr by SDS-PAGE analysis. Particulars: dose 1-10 µM. The essentials:
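Purified human immuno-20S (20 nM) was incubated with compound at 37°C for 1 h, then labelled with 10 µM BMV037 at 37°C for 2 h. Samples were run on 4-12% Bis-Tris gel with MES buffer, and active subunits were visualised by Cy5 fluorescence.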

The nature of data set [8]: Selectivity index, ratio of LD50 for cytotoxicity against human HepG2 cells to LD50 for antiplasmodial activity against Plasmodium falciparum 3D7 sorbitol-treated ring stage. It is filed as toxicity, cell-based. Particulars: read-out: Selectivity Index.
Data set [9] concerns Plasmodium falciparum. Kind of data set: Antiplasmodial activity against sorbitol synchronized ring stage Plasmodium falciparum 3D7 assessed as reduction in parasitemia incubated for 72 hrs by Syto-61 staining dye based flow cytometry analysis. Format: functional. The conditions noted are these: read-out: LD50 (the source's name). The procedure, abridged: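 Sorbitol-treated ring-stage parasites in O+ human erythrocytes were incubated with compound for 72 h, and viability was read in the second cycle. Read-out was Syto-61 (2 µM) flow cytometry of parasitemia, normalized to untreated and 2 µM DHA-killed controls. Mean ± SEM of three independent experiments.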

Data set [10] concerns the target T6, Proteasome subunit beta type-6 (Homo sapiens, UniProt P28072).
T6 sequence (P28072 whole entry): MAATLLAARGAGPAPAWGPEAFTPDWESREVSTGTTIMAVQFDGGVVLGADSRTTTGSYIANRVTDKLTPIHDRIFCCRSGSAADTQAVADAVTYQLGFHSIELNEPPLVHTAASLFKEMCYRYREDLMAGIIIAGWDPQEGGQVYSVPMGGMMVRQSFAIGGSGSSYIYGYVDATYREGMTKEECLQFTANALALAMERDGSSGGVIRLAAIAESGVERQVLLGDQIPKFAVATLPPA
Kind of data set: Inhibition of human 20S constitutive proteasome beta 1 subunit caspase-like activity using fluorogenic peptide Ac-nLPnLD-AMC as substrate in presence of PA28alpha incubated for 1 to 2 hrs by fluorescence microplate reader assay.

The test system of data set [11] is Plasmodium falciparum. Kind of data set: Antiplasmodial activity against DHA-resistant and sorbitol synchronized ring stage forms of Plasmodium falciparum Cam3.II^R539T expressing K13 mutant assessed as reduction in parasitemia incubated for 3 hrs by pulse exposure based Syto-61 staining dye based flow cytometry analysis. Format: functional. The conditions noted are these: read-out: LD50 (the source's name). The procedure, abridged: (§1)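 Tightly synchronized early-ring parasites (1-3 h post-invasion) exposed to compound for 3 h, then viability assessed in the next cycle. Cells stained with 2 µM Syto-61 and parasitemia read by flow cytometry, normalized to untreated and kill controls (2 µM DHA, 48-72 h). Mean ± SEM of three independent experiments.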
Background: A flow cytometer gives signals particle by particle.

Data set [12] concerns Plasmodium falciparum. Kind of data set: Antiplasmodial activity against DHA-sensitive and sorbitol synchronized ring stage forms of Plasmodium falciparum Cam3.II^rev expressing K13 wild-type genotype assessed as reduction in parasitemia incubated for 3 hrs by pulse exposure based Syto-61 staining dye based flow cytometry analysis. Format: functional. Particulars: read-out: LD50 (the source's name). The procedure, abridged: as §1

The subject of data set [13] is Plasmodium falciparum 3D7. Kind of data set: Inhibition of 20S proteasome beta 5 subunit in bortezomib-resistant Plasmodium falciparum 3D7 assessed as inhibition of BMV037 probe labeling at 1 to 10 uM incubated for 1 hr by SDS-PAGE analysis. Particulars: dose 1-10 µM.

What is called pIC50 is −log10 of the IC50, conventionally taken in molar units. For `Cc1ccc(S(=O)(=O)N[C@@H](CC(=O)NCC(C)(C)C)C(=O)N[C@@H](Cc2ccccc2)C(=O)N[C@@H](CC(C)C)B(O)O)cc1`, the negative logarithm of the IC50 (pIC50) in data set [1] is 7.54; in [2], 7.80; in data set [3] it was 8.30; in data set [4], 8.05; in data set [5], 6.89; in [6] it was 5.75. The pIC50 in [10] was 5.80. The inhibition entry in data set [7] and in data set [13] was “Active” each time. In addition, the selectivity ratio in data set [8] came to 4. The LC50 came out at 65 nM in the data set on Plasmodium falciparum [9], 190 nM with Plasmodium falciparum [11] and 210 nM in the data set on Plasmodium falciparum [12].
As for `CC(C)C[C@H](NC(=O)[C@H](Cc1ccccc1)NC(=O)Cc1ccc(O)cc1)B(O)O`, the pIC50 was 8.30 in data set [1]; 8.00 in data set [2]; 8.89 in [3]; 8.85 in data set [4]; 6.52 in data set [5]; 6.22 in data set [6]. In data set [10], the pIC50 was 7.28. Also, the inhibition result in data set [7] was “Active”. Further, in data set [8], the selectivity ratio came out at 0.7. Also, the figures for the LC50 with Plasmodium falciparum [9], in the data set on Plasmodium falciparum [11] and in the data set with Plasmodium falciparum [12] were 61 nM, 160 nM and 180 nM, respectively. Further, the inhibition entry in [13] is “inactive”.
`CC(=O)N1CCC[C@@H]1C(=O)N[C@@H](C)C(=O)N[C@@H](Cc1ccccc1)B(O)O`: the pIC50 in [1] is 8.10; in [2], 5.82; in data set [3] it was 7.55; in data set [4], 6.66; in [5], less than 5.00; in [6] it was 5.50. For the same compound, the pIC50 in [10] was 5.47. The inhibition entry in [7] and in data set [13] was “Active” in each case. In addition, the selectivity ratio in data set [8] is 56. The figures for the LC50 with Plasmodium falciparum [9], with Plasmodium falciparum [11] and in the data set with Plasmodium falciparum [12] were 120 nM, 820 nM and 900 nM, respectively.
